# SR-BI DiI-HDL act – SR-BI HDL lipid transfer activation; CHO ldlA[mSR-BI] cells, DiI-HDL uptake fluorescence, 3 h; 100 = double the neutral-control signal; activation, % at 12.5 µM; 320,000 tested, 0.096% active; AID 504775;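 active = mean replicate activation of at least 60% and every replicate at or above 60%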;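 note: 0% = median plate neutral-control signal and 100% = twice that signal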
#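 Material: SR-BI-overexpressing, LDLR-lacking CHO cells | Dosing: Single compound concentration, delivered by pin transfer | Probe or stimulus: Labelled HDL, 10 µg/mL | Signal: Bottom-read cell fluorescence after medium removal, ex 550/em 595 nm | Schedule: 3 h, 37 °C | Evaluation: HDL uptake via cellular fluorescence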
# SR-BI DiI inh – mouse SR-BI HDL lipid transfer inhibition; Q61009; ldlA[mSR-BI] CHO cells, DiI-HDL uptake fluorescence, 3 h; inhibition, % at 12.5 µM; 320,000 tested, 0.96% active; AID 488896;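 active = mean replicate inhibition of at least 70% and a set share of replicates each scoring 70 or more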;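 note: 0% = median of neutral control wells and 100% = median of positive control wells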
# Target sequence (Q61009 whole entry, looked up): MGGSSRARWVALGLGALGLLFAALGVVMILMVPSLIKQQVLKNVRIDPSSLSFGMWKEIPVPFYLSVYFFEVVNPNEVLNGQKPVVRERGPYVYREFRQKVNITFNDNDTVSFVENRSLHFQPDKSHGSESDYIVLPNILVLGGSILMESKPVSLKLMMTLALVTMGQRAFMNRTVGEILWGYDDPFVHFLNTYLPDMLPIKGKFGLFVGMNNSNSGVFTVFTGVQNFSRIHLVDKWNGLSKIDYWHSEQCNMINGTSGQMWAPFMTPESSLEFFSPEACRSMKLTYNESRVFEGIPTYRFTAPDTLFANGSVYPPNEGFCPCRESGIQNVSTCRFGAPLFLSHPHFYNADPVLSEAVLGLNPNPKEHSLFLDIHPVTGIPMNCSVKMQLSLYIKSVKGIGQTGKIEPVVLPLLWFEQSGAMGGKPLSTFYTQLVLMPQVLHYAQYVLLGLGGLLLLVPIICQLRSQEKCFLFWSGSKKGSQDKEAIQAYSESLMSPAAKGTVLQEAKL
# dFosB act-1 – mouse delta FosB homodimer activation. P13346. purified delta FosB, TAMRA-CDK5 oligo fluorescence polarization; percent of positive-control signal above neutral wells. activation, % at 25 µM. 340,000 tested, 0.99% active. AID 493131;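 active = mean activation above about 17%, with every replicate also reaching it, limit read from the data, passing the limit was not always enough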
# Dyrk1A ADPGlo – inhibitors of rat Dyrk1A kinase; Q63470; ADP-Glo luminescence, NFATc1 peptide; inhibition, % at 12.5 µM; 310,000 tested, 0.43% active; AID 504441;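 note: plate controls were vehicle with enzyme for no effect and no enzyme for full effect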
# CDK5 inh – CDK5/p35 (human) kinase inhibition; Recombinant CDK5/p35, ADP-Glo luminescence, 60 min; 330,000 tested, 0.01% active; inhibition, % at 10 µM; Q00535+Q15078;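 active = highest replicate inhibition of at least 50% and at least 75% of replicates reaching 50%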;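 note: plate controls were DMSO neutral control for no effect and GW8510 at 10 µM for full effect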
# NSD2 HMT inh – NSD2 (human) methyltransferase inhibition; O96028; NSD2 peptide methylation, AlphaScreen, 120 min; inhibition, % at 12.5 µM; 310,000 tested, 0.54% active; AID 743445
# dFosB act-2 – activators of mouse delta FosB homodimer DNA binding | shares compounds with dFosB act-1 | purified delta FosB, TAMRA-CDK5 oligo fluorescence polarization; normalised: neutral wells 0, positive control 100 | activation, % at 24.9 µM | 2,400 tested, under 10 active;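 active = highest replicate activation at or above 34% and every replicate reaching that threshold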;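 note: higher polarization means more probe DNA bound by delta FosB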
# Starred values were filed as active, the others as inactive; ? = inconclusive; · = no result shown. In the library only some 2.5% were active in any assay of this set; here they are far more common. Cut-off read from the data, not from the text of the source, unless noted: active = inhibition above about 50%; inactive = the rest.
SMILES,SR-BI DiI-HDL act,SR-BI DiI inh,dFosB act-1,Dyrk1A ADPGlo,CDK5 inh,NSD2 HMT inh,dFosB act-2
CCOC(=O)c1sc2nc(C)cc(C)c2c1N,-1,1,-3,3,8,-4,·
CC(=O)Nc1ccc2nc(NC(=O)COc3ccc([N+](=O)[O-])cc3)sc2c1,-26,26,4,-2,0,-2,·
CN(C)CCN(C(=O)c1ccc(S(=O)(=O)N2CCc3ccccc32)cc1)c1nc2ccc(F)cc2s1,9,-9,62*,-3,-2,0,0
CC(=O)NC(=O)c1ccc(-c2ccc(Cl)cc2)o1,16,-16,26*,2,-1,-7,1
CCCCn1cnc2c(SCc3ccccc3Cl)nc(N)nc21,-12,12,-3,-2,1,0,·
Cc1cc(C)nc(N/N=C/c2ccccc2)n1,13,-13,-6,-1,0,1,·
COc1ccc(N(CC(=O)N2CCN(c3ccc(Cl)cc3)CC2)S(=O)(=O)c2c(C)n[nH]c2C)cc1,3,-3,77*,4,1,-1,0
O=C(COC(=O)c1cc(Br)ccc1O)Nc1ccc2c(c1)OCO2,5,-5,43*,·,1,-1,-2
CCc1nc2c(OCc3ccccc3C)cccn2c1N(C)C(=O)C(C)C,·,·,·,·,·,1,·
CN(C)N=Nc1nc[nH]c1C(N)=O,5,-5,-8,0,1,·,·
COC(=O)c1cc2ccccc2c(-c2c(O)ccc3ccccc23)c1O,-27,27,3,0,-5,3,·
CN1/C(=C/C=N/n2cnnc2)C(C)(C)c2ccccc21,7,-7,20*,5,0,-2,0
Cc1ccc(C)c(NC(=O)CCN2C(=O)C3CC=CCC3C2=O)c1 (stereo unspecified),-1,1,-3,·,-1,-1,·
CSc1ccc(CN2CCCC(N3CCN(c4ccccc4)CC3)C2)cc1 (stereo unspecified),2,-2,-3,3,0,9,·
Cc1ccc(Oc2ccc(-c3nc(N)nc(N)n3)cc2)cc1,25,-25,-11,47,1,0,·
COc1ccc(NC(=O)CC(c2ccc(F)cc2)c2ccc(OC(C)C)cc2)cc1 (stereo unspecified),-19,19,?,0,-2,3,·
Cc1ccc2nc(C)cc(Nc3ccc([N+](=O)[O-])cc3)c2c1,-41,41,63*,3,0,4,1
CCC(C)C(NC(N)=O)C(=O)Nc1ccc(OCc2ccccc2)cc1 (stereo unspecified),-29,29,43*,-10,1,·,6
CCOc1cc(/C=N/Nc2nc3ccccc3[nH]2)cc(Br)c1OCC(=O)N(C)C,·,·,22*,3,2,-3,2
Cc1ccc(NC(=O)[C@@H]2CCC(=O)N2C2OC(=O)c3ccccc32)cc1Cl (stereo partly specified),21,-21,-2,13,1,·,·
O=C(Cn1c(=O)n(-c2ccc(F)cc2)c(=O)c2sccc21)NC1CCCCC1,·,·,31*,0,1,0,5
Cc1cc(-c2nc3ncccc3o2)ccc1NC(=S)NC(=O)c1ccco1,-5,5,25*,-2,0,2,0
CCN(CC)c1ccc(C=Nn2c(-c3cc(C)[nH]n3)n[nH]c2=S)cc1,·,·,·,·,·,10,·
O=C(Cc1nnc(NC(=O)c2ccccc2)s1)N/N=C/c1ccco1,-10,10,21*,7,·,-1,4
Cc1ccsc1/C=N/NC(=O)c1nnn(-c2nonc2N)c1CN(C)c1ccccc1,-7,7,-10,-3,-2,0,·
CN(C)c1nc(N)nc(CSc2nc3cc(Cl)ccc3o2)n1,25,-25,28*,-6,3,-2,6
